From ChEMBL document CHEMBL1134464, “Synthesis, antimalarial activity, biomimetic iron(II) chemistry, and in vivo metabolism of novel, potent C-10-phenoxy derivatives of dihydroartemisinin” (J Med Chem, 2001) come the findings set out here.

Usually IC50 stands for the midpoint of a concentration-inhibition curve. The term ED50 denotes the midpoint of the dose-response relation. A lower ED50 goes with an effect at a small dose.

Test [1] deals with Plasmodium falciparum. Nature of the test: In vitro antimalarial activity against chloroquine-sensitive Plasmodium falciparum HB3. Type of test: functional, organism-based. An outline of the steps: (§1)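 48-h [3H]hypoxanthine incorporation assay on P. falciparum cultured in human erythrocytes in RPMI 1640 with 25 mM HEPES, 32 mM NaHCO3 and 10% human serum, gassed 3% O2/4% CO2/93% N2. Assay at 2% parasitemia and 0.5% hematocrit, with DMSO stocks diluted in medium, run in triplicate. 0.5 μCi hypoxanthine added after 24 h at 37 °C, then 24 h more. IC50 interpolated from probit of log dose–response.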

Test [2] relates to Plasmodium falciparum. As to the kind of experiment: In vitro antimalarial activity against chloroquine-resistant Plasmodium falciparum K1. Type of test: functional, organism-based. In short, it runs like this: as §1
Test [3] concerns Mus musculus. Nature of the test: In vivo antimalarial activity against Plasmodium berghei. Type of test: functional.
In test [4] the test system is Plasmodium yoelii. As to the kind of experiment: In vivo antimalarial activity against Plasmodium yoelii when administered subcutaneously. The note with it: Mus musculus, sc.
The test system of test [5] is Mus musculus. Nature of the test: In vivo antimalarial activity against Plasmodium berghei when administered perorally. The note with it: po. Type of test: functional.
Test [6] deals with Mus musculus. Nature of the test: In vivo antimalarial activity against Plasmodium yoelii when administered subcutaneously. Type of test: functional. The note with it: sc.
The test system of test [7] is Plasmodium berghei. Nature of the test: In vivo antimalarial activity against Plasmodium berghei.

In the case of `C[C@H]1[C@H](Oc2ccc(C(F)(F)F)cc2)O[C@@H]2OC3(C)CC[C@H]4[C@H](C)CC[C@@H]1[C@@]24OO3` (single isomer, unassigned), the IC50 in test [1] is 3.42 nM; in test [2], 4.62 nM.

For the compound `C[C@H]1[C@@H](Oc2ccc(C(F)(F)F)cc2)O[C@@H]2OC3(C)CC[C@H]4[C@H](C)CC[C@@H]1[C@@]24OO3` (single isomer, unassigned), the IC50 turned out to be 3.9 nM in test [1] and 5.29 nM in test [2]. Further, the results for the ED50 in test [3], in test [4] and in test [5] were 2.12 mg/kg, 2.2 mg/kg and 2.7 mg/kg, respectively. In addition, the values for the ED90 in test [5] and in test [6] were 5.4 mg/kg and 3.1 mg/kg, respectively.

With `Cc1ccc(O[C@@H]2O[C@@H]3OC4(C)CC[C@H]5[C@H](C)CC[C@@H]([C@H]2C)[C@@]35OO4)cc1` (single isomer, unassigned), the IC50 in test [1] came to 2.87 nM; in test [2] it was 3.18 nM.

In the case of `Cc1ccc(O[C@H]2O[C@@H]3OC4(C)CC[C@H]5[C@H](C)CC[C@@H]([C@H]2C)[C@@]35OO4)cc1` (single isomer, unassigned), the IC50 came to 3.24 nM in test [1] and 3.92 nM in test [2].

As to `C[C@H]1[C@@H](O)O[C@@H]2O[C@@]3(C)CC[C@H]4[C@H](C)CC[C@@H]1[C@@]24OO3` [ARTENIMOL], the ED50 in test [7] turned out to be 1.95 mg/kg.

As to `C[C@@H]1CC[C@H]2[C@@H](C)C(=O)O[C@@H]3O[C@@]4(C)CC[C@@H]1[C@]32OO4` [ARTEMISININ], the values for the IC50 in test [1] and in test [2] were 9.67 nM and 11.2 nM, respectively.

Consider `C[C@H]1[C@H](Oc2ccc(F)cc2)O[C@@H]2OC3(C)CC[C@H]4[C@H](C)CC[C@@H]1[C@@]24OO3` (single isomer, unassigned), for which the figures for the IC50 in test [1] and in test [2] were 4.04 nM and 5.7 nM, respectively.

For `C[C@H]1[C@H](Oc2ccccc2)O[C@@H]2OC3(C)CC[C@H]4[C@H](C)CC[C@@H]1[C@@]24OO3` (single isomer, unassigned), the IC50 in test [1] turned out to be 2.61 nM; in test [2], 2.97 nM.

On to `C[C@H]1[C@H](OC(=O)CCC(=O)[O-])O[C@@H]2O[C@@]3(C)CC[C@H]4[C@H](C)CC[C@@H]1[C@@]24OO3.[Na+]` [SODIUM ARESUNATE], for which the ED50 in test [4] amounted to 3.6 mg/kg; in test [5] it was 4 mg/kg. For the same compound, the values for the ED90 in test [5] and in test [6] were 13 mg/kg and 13.5 mg/kg, respectively.

For `COc1ccc(O[C@@H]2O[C@@H]3OC4(C)CC[C@H]5[C@H](C)CC[C@@H]([C@H]2C)[C@@]35OO4)cc1` (single isomer, unassigned), the IC50 in test [1] was 3.32 nM; in test [2], 3.86 nM.

`COc1ccc(O[C@H]2O[C@@H]3OC4(C)CC[C@H]5[C@H](C)CC[C@@H]([C@H]2C)[C@@]35OO4)cc1` (single isomer, unassigned) registered an IC50 in test [2] of 4.58 nM.

As to `C[C@H]1[C@@H](Oc2ccc(F)cc2)O[C@@H]2OC3(C)CC[C@H]4[C@H](C)CC[C@@H]1[C@@]24OO3` (single isomer, unassigned), the IC50 in test [1] is 2.88 nM; in test [2] it was 4.58 nM.

For `C[C@H]1[C@@H](Oc2ccccc2)O[C@@H]2OC3(C)CC[C@H]4[C@H](C)CC[C@@H]1[C@@]24OO3` (single isomer, unassigned), the figures for the IC50 in test [1] and in test [2] were 3.24 nM and 3.66 nM, respectively. In test [3], this compound yielded an ED50 of 3.09 mg/kg.

Turning to `CO[C@H]1O[C@@H]2O[C@@]3(C)CC[C@H]4[C@H](C)CC[C@@H]([C@H]1C)[C@@]24OO3` [ARTEMETHER], the results for the IC50 in test [1] and in test [2] were 3.42 nM and 4.55 nM, respectively. Moreover, the 50% effect level in test [3] (ED50) was put at a dose of 6.02 mg/kg.
